Rows were chosen to be rich in hits. Some 2.5% of all compounds tested hit in one or more screens of this group.
Granule exo inh: LAMP-1 surface exposure blockers, TALL-104 cells – cell-based, flow cytometry, MLPCN library, primary screen; AID 651702, 2012; hit rate 0.66% among 360,000; inhibition, % at 10 µM; TALL-104 LAMP-1 surface exposure; cells stimulated with thapsigargin and PMA;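 active = inhibition above about 55%, limit read from the data; inconclusive = no clear call, values can overlap the other calls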
NTR1 agonist: agonists of human NTR1, primary screen, imaging, U2OS cells, beta-arrestin-GFP, high content; Neurotensin receptor type 1 (Homo sapiens), P30989; AID 493036, 2011; NTR1-U2OS beta-arrestin-GFP spot imaging, agonist mode; activation, % at 20 µM; hit rate 0.17% among 330,000;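 active = activation at or above 40% of the spot to cytoplasm intensity ratio, with at least 20 cells analyzed; inconclusive = wells under 20 cells, flagged as cytotoxic or low count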;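 note: 0% = DMSO without peptide and 100% = 100 nM NTR1 peptide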
Target sequence (P30989 whole entry, looked up): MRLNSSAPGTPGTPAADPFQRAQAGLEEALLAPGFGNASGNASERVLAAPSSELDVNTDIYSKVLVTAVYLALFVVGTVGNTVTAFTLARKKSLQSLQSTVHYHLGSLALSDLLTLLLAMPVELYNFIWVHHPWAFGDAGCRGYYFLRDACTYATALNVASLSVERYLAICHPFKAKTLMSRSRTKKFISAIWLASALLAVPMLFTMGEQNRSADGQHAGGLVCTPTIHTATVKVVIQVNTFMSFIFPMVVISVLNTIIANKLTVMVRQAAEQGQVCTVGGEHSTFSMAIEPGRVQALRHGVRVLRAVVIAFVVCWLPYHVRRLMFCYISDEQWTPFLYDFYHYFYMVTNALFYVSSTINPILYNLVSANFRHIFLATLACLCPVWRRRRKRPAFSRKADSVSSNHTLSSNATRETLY
MC4R antagonist: MC4R antagonists of cAMP signaling, primary screen, cell-based, TR-FRET, antagonist arm of biased-ligand search | Melanocortin receptor 4 (Homo sapiens), P32245 | MC4R-expressing cells, MTII-stimulated cAMP, LANCE TR-FRET | inhibition, % at 6.5 µM | hit rate 0.48% among 360,000 | AID 540295, 2011;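 active = inhibition above its plate's cutoff, the mean of tested wells on that plate plus 3 SD, cut at about 29% in these data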;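 note: 0% = Melanotan II alone and 100% = Melanotan II plus saturating MCL0020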
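System: U2OS cells stably expressing human melanocortin 4 receptor (MC4R). Reagent: Melanotan II challenge after compound preincubation. Doses: 6.5 µM. Times: 30-min compound, 1-h challenge, 1-h detection, room temperature. Measured by: TR-FRET with Eu-cAMP and labeled anti-cAMP, 671 nm. Replicates: singlicate.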
MC4R ag barr: MC4R agonists recruiting beta-arrestin, primary screen, cell-based, luminescence, agonist arm of biased-ligand search; Melanocortin receptor 4 (Homo sapiens), P32245; U2OS MC4R beta-arrestin complementation; percent of melanotan II response, DMSO zero; activation, % at 8.9 µM; hit rate 0.98% among 360,000; AID 540308, 2011;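 active = activation above a per-plate cutoff, the mean activation of sample wells on that plate plus 3 SD, cut at about 8% in these data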
Bfl-1 A1 inh: caspase 3/7 activation in MEF A1-2A-BIM cells, primary screen, A1 inhibitor project, cell-based, luminescence, HTS; caspase activation, % (test concentration not listed); Caspase-Glo 3/7 luminescence, 3 h; percent of clofoctol response, vehicle zero; hit rate 0.066% among 330,000; AID 2462, 2010;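 active = over half of replicate activation scores above 10%, or exactly half above 10 with the replicate mean above 10; inconclusive = replicate mean below 10 yet half the replicates above 10; inactive = over half of replicates below 10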
HGIII-sPLA2 inh: human group III sPLA2 inhibitors, primary screen, biochemical, QFRET, BODIPY PC-A2 liposome substrate; Group 3 secretory phospholipase A2 (Homo sapiens), Q9NZ20; QFRET BODIPY PC-A2 liposome hydrolysis, fluorescence; inhibition, % at 12.2 µM; hit rate 0.56% among 370,000; AID 743126, 2013;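 active = inhibition above mean plus 3 SD of compounds lying within the high and low control bounds, cut at about 19% in these data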;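 note: 0% = median of test compound wells and 100% = no enzyme DMSO wells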
NTR1 ag conf: NTR1 agonists, single-dose retest, confirmation, imaging, U2OS cells, beta-arrestin-GFP, single concentration. hit rate 38% among 480. shares compounds with NTR1 agonist. NTR1-U2OS beta-arrestin-GFP translocation imaging. AID 504550, 2011. activation, % at 20 µM;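 active = mean activation at 20 µM of at least 40%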;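 note: 0% = DMSO without peptide and 100% = 100 nM NTR1 peptide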
An asterisk follows results filed as active; ? = inconclusive; · = not tested or not shown.

SMILES	Granule exo inh	NTR1 agonist	MC4R antagonist	MC4R ag barr	Bfl-1 A1 inh	HGIII-sPLA2 inh	NTR1 ag conf
O=C(COc1ccccc1)NCC(=O)N/N=C/c1ccc(O)cc1O	2	42*	7	0	2	-12	40
CCOc1ccc(-c2[nH]ncc2-c2ccc(Cl)cc2)c(O)c1	44	55*	1	6	1	-61	6
COc1cccc(C(=O)Nc2ccc(Oc3nnc(-c4ccccc4)c4ccccc34)cc2)c1	·	·	·	·	·	-3	·
O[C@H](COc1ccccc1)CN1CCC(C(O)(c2ccccc2)c2ccccc2)CC1	·	·	·	·	·	-17	·
C/C(=N\NC(=S)NC(C)C)c1ccccc1	-1	2	-3	0	0	11	·
COC(=O)C(=Cc1ccc(OCc2ccc([N+](=O)[O-])cc2)c(OC)c1)C(=O)OC	2	45*	13	-2	0	10	75*
Cc1cccc(Nc2nc(N)c([N+](=O)[O-])c(N3CC(C)CC(C)C3)n2)c1 (stereo not given)	-2	46*	27	0	1	-21	36
CCCCCCn1ccc(=N)cc1	1	6	3	-1	-1	7	·
O=C(NCC1COCCO1)C1CCN(S(=O)(=O)c2cccs2)CC1 (stereo not given)	·	·	·	·	·	0	·
COC(=O)c1ccc2c(=O)n(CCCCCC(=O)N3CCN(c4ccccc4)CC3)c(=O)[nH]c2c1	1	47*	3	0	0	5	64*
Cn1ccnc1Sc1cc(NCCCO)c([N+](=O)[O-])c2nonc12	5	45*	-28	-4	0	4	72*
CCOC(=O)C1(Cc2cccc(OC)c2)CCN(Cc2ccc3c(c2)OCCO3)CC1	46	6	6	-3	3	-2	·
Oc1cccc(-c2nc3c4c(ncn3n2)-c2ccccc2CC42CCCC2)c1	34	44*	17	0	1	-9	34
CCOc1c(OC(C)=O)ccc(/C=C/c2ccc3cccc(OC)c3n2)c1[N+](=O)[O-]	20	42*	10	5	-1	-28	22
C=C(C)COc1ccc(-c2nc(N)nc(C(F)(F)F)c2-c2ccc(OC)cc2)c(O)c1	25	41*	11	1	0	-9	12
Cc1cc(C)c2c(c1)/C(=C/C(=O)c1ccc(Br)s1)C(=O)N2	11	58*	12	0	0	-4	68*
O=C(/C=C/c1cccc(Cl)c1)c1nc2ccccc2[nH]1	7	42*	14	-4	1	-6	72*
Cc1ccccc1N(C)C(=O)CN1CCN(c2nc(-c3ccccc3)cs2)CC1	·	·	·	·	·	-4	·
CCCCCc1cc(=O)oc2c(C(CCN3CCCCC3)c3ccc(OC)cc3)c(OC)cc(OC)c12 (stereo not given)	17	48*	12	3	3	-15	61*
Clc1ccc2nc(CNc3nc(N4CCOCC4)nc4c3ncn4-c3ccsc3)[nH]c2c1	·	·	·	·	·	-10	·
COc1cccc(NC(=O)CN(C)C(=O)c2cc(-c3ccc(F)cc3)nc3ccccc23)c1	6	8	6	-2	0	-44	·
CNC(=O)c1cccc(NC(=O)c2cc(-c3ccccc3)nc3c2cnn3C(C)C)c1	13	55*	1	-2	-1	-43	33
CCc1ccc2c(c1)/C(=C/C(=O)c1cccs1)C(=O)N2	104*	42*	0	-3	0	11	57*
CCC(=O)N(Cc1ccco1)c1nc(-c2ccc(OC)cc2)cs1	-4	2	-11	6	0	-7	·
CCN(Cc1ccccc1)C(=O)CCCN1C(=O)COc2ccc(C)cc21	·	·	·	·	·	-3	·
SMILES	Granule exo inh	NTR1 agonist	MC4R antagonist	MC4R ag barr	Bfl-1 A1 inh	HGIII-sPLA2 inh	NTR1 ag conf
O=[N+]([O-])c1cc(C(F)(F)F)ccc1NCCc1c[nH]c2ccccc12	-1	30	-1	-3	0	-90	·
C[C@H]1[C@@H](O)CC[C@@]23CCCN2C(=O)CCC[C@@H]13	·	·	·	·	·	-1	·
O=C(Nc1ccc(Cl)cc1)c1csc([C@@H]2C[C@H](O)[C@@H](CO)O2)n1	2	·	-6	-1	·	-3	·
COc1ccc(Nc2cc(C)c3cc([N+](=O)[O-])ccc3n2)cc1	24	17	2	0	0	4	·
COc1cc(OC)c(S(=O)(=O)NC(C)C)cc1S(=O)(=O)NC(C)C	-1	0	0	0	0	7	·
CO/N=C(\c1nonc1N)N1CCN(c2ccc(Cl)cc2[N+](=O)[O-])CC1	-1	58*	0	-1	0	-3	36
CCN1/C(=C/c2ccc3ccccc3[n+]2CCCS(=O)(=O)[O-])C=Cc2cc(C)ccc21	12	·	-18	-2	-1	12	·
COC(=O)C1CN(Cc2cn(Cc3ccc(Cl)cc3)nn2)CCS(=O)(=O)N1Cc1ccc(Cl)cc1 (stereo not given)	·	·	·	·	·	-13	·
COc1ccc(OCCNc2cc(N3CCCCC3)ccc2[N+](=O)[O-])cc1	2	0	23	-2	0	-3	·
O=S(=O)(NCC(Nc1ccccc1)c1ccccc1)c1ccc(Cl)cc1 (stereo not given)	1	44*	14	4	-2	-27	7
CSc1nc(N)nc(SCC(=O)C23CC4CC(CC(C4)C2)C3)c1C#N	3	45*	-12	1	0	-2	13
Cc1ccccc1-c1nc(-c2ccc(Br)o2)no1	-6	2	15	2	-4	-3	·
O=C(/C(=C\c1ccccc1)c1nc2ccccc2[nH]1)c1ccc(Cl)cc1	46	16	4	1	-1	6	·
COc1ccc(Cn2c(C3CCCCC3)nc3c(c(=O)c4ccccc4n3C)c2=O)cc1	·	43*	·	·	1	·	34
COc1ccccc1CNC(=O)CN1C(=O)NC(C)(c2ccc(C)cc2)C1=O (stereo not given)	-13	47*	2	1	-1	2	-2
Cc1cccc(NC(=O)CSc2ncnc3sc4c(c23)CCCC4)c1	·	·	·	·	·	-3	·
CC(=O)c1cccc(Nc2nc(-c3sc(C)nc3C)cs2)c1	15	54*	10	1	1	-8	24

Source: PubChem
